In ChEMBL document CHEMBL3853294, “Design, synthesis and biological evaluation of novel HSP70 inhibitors: N, N'-disubstituted thiourea derivatives” (Eur J Med Chem, 2016):

Columns and labels:
[1] = biological target: Chaperone protein DnaK (Escherichia coli) (UniProt P0A6Y8); test: Inhibition of Escherichia coli DnaK ATPase activity at 200 uM incubated on shaker for 10 mins followed by 30 mins incubation by malachite green reagent based colorimetric assay
[2] = biological target: Chaperone protein DnaK (Escherichia coli) (UniProt P0A6Y8); test: Inhibition of Escherichia coli DnaK ATPase activity incubated on shaker for 10 mins followed by 30 mins incubation by malachite green reagent based colorimetric assay
Homo sapiens [3] = species: Homo sapiens; test: Inhibition of HSP70 in human BT/LapR1.0 cells assessed as potentiation of 1 uM of lapatinib-induced growth inhibition after 72 hrs by measuring coefficient of drug interaction by cell titer-glo based luminescence assay
BT-474 [4] = test: Potentiation of lapatinib-induced growth inhibition of human BT474 cells assessed as coefficient of drug interaction after 72 hrs by cell titer-glo based luminescence assay; type: functional
[5] = Growth inhibition of human BT474 cells at 10 uM after 72 hrs by cell titer-glo based luminescence assay; design: species or system BT-474; conditions: read-out: GI
Outline: (§1)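 Cells were trypsinised and seeded at 5000 cells/well, then cultured 24 h at 37 °C. Compound was added at 10 µM, alone or with 1 µM lapatinib, and incubated 72 h at 37 °C. CellTiter-Glo reagent was added at a volume equal to the medium, followed by 3 min shaking and 10 min at room temperature. Luminescence (ATP) was read and normalised to the blank control group.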

Homo sapiens [6] = species: Homo sapiens; test: Inhibition of HSP70 in human BT/LapR1.0 cells assessed as potentiation of 1 uM of lapatinib-induced growth inhibition at 10 uM after 72 hrs by cell titer-glo based luminescence assay
Outline: as §1

BT-474 [7] = test: Potentiation of lapatinib-induced growth inhibition of human BT474 cells at 10 uM after 72 hrs by cell titer-glo based luminescence assay; type: functional; conditions: BT-474, 72 h, read-out: GI
Outline: as §1

[8] = Growth inhibition of human BT/LapR1.0 cells at 10 uM after 72 hrs by cell titer-glo based luminescence assay; conditions: read-out: GI
Outline: as §1

| inhibition [1] [%] | inhibition [2] | Structure (SMILES) | Activity (Homo sapiens [3]) | Activity (BT-474 [4]) | inhibition at 72 h, 10 µM [5] [%] | growth inhibition (GI) (Homo sapiens [6]) [%] | inhibition of growth at 10 µM (BT-474 [7]) [%] | inhibition at 72 h, 10 µM [8] [%] |
| --- | --- | --- | --- | --- | --- | --- | --- | --- |
| 53 | Dose-dependent effect | COc1ccc(-c2nc(-c3cc(C(F)(F)F)cc(C(F)(F)F)c3)n(Cc3ccc(C(N)=O)cc3)c2-c2ccc(OC)cc2)cc1 |  |  |  |  |  |  |
| 43 | Dose-dependent effect | N#Cc1ccc(COC[C@H]2O[C@@H](n3c(NCc4ccc(Cl)c(Cl)c4)nc4c(N)ncnc43)[C@H](O)[C@@H]2O)cc1 |  |  |  |  |  |  |
| 44.1 |  | COc1cc(/C=C/C(=O)NC(CC(C)(C)C)NC(=S)Nc2ccccc2)cc(OC)c1OC (stereo unspecified) | < 1 | 0.65 | 19 | 62.3 | 90.9 | 40.9 |
